Most compounds without a hit are left out; they make up all but 1.9% or so of the library.
Runt-CBFb FRET = inhibitors of RUNX1 Runt–CBFb binding, primary screen, biochemical, FRET, Cerulean-Runt, Venus-CBFb, uHTS | Runt-related transcription factor 1 (Homo sapiens) + Core-binding factor subunit beta … | Cerulean-Runt/Venus-CBFb FRET ratio 530/480, 1 h | inhibition, % at 20 µM | actives 0.46% (n = 220,000) | AID 1496, 2009;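 active = inhibition over about 50% at 20 µM in the single-dose screen, limit read from the data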;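 also: 0% = DMSO wells and 100% = excess unlabeled CBFb competitor control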
Target sequence (Q01196 whole entry, looked up): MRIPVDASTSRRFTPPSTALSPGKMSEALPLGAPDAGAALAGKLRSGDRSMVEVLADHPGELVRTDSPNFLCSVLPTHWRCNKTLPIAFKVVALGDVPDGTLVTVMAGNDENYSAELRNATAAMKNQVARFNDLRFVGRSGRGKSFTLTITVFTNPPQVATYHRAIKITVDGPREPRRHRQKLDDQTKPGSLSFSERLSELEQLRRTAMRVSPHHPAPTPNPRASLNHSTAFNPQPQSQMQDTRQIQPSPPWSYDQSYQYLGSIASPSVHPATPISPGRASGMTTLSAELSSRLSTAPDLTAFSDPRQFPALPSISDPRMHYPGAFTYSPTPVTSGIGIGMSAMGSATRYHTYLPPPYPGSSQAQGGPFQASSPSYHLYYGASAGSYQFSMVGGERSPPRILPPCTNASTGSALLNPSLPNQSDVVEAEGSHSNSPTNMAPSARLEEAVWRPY
Target sequence (Q13951 whole entry, looked up): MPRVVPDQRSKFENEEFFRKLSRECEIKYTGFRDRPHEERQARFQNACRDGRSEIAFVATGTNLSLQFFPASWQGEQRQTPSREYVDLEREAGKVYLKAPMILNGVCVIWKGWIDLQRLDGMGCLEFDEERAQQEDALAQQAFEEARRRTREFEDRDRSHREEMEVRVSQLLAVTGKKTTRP
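Assay system: Cerulean-tagged RUNX1 Runt domain (FRET donor) fusion protein / Amount: 100 nM each of Venus-CBFb and Cerulean-Runt domain / Medium: Tris buffer pH 7.5 with salts and BSA / Also added: Venus-CBFb 100 nM / Schedule: 1 h complex formation plus 1 h compound treatment, room temperature / Signal: FRET fluorescence / Read-out: loss of energy transfer signal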
HDAC3 inh = HDAC3 deacetylase inhibitors, primary screen, biochemical, fluorescence, cell-free homogeneous. actives 0.15% (n = 320,000). Histone deacetylase 3 (Homo sapiens), O15379. inhibition, % at 8.3 µM. AID 2718, 2010. recombinant HDAC3, fluorogenic peptide/trypsin coupled; in the data active = inhibition above about 26%, passing the limit was not always enough; inconclusive = no clear call, values can overlap the other calls
LANA-H2B inh = blockers of LANA interaction with H2A/H2B – biochemical, FP readout, HTS, primary screen; Protein LANA1 (Human herpesvirus 8 type P (isolate GK18)), Q9QR71; cell-free LANA-H2A/H2B peptide, fluorescence polarization; inhibition, % (concentration not given with the values); actives 0.6% (n = 320,000); in the data active = inhibition mostly above about 10%, no sharp cut-off; inactive = mostly below about 6.7%
Runt-SMMHC FRET = inhibitors of RUNX1 Runt–CBFb-SMMHC binding, primary screen, biochemical, FRET, Cerulean-Runt, Venus-CBFb-SMMHC, uHTS. Runt-related transcription factor 1 (Homo sapiens) + Core-binding factor subunit beta …. Cerulean-Runt/Venus-CBFb-SMMHC FRET ratio 530/480, 1 h. inhibition, % at 20 µM. actives 0.74% (n = 220,000);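 active = mean inhibition across duplicate retests at 20 µM reaching about 50%, limit read from the data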;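 also: 0% = DMSO wells and 100% = wells with excess untagged CBFb-SMMHC; inhibitors lower the FRET ratio by blocking Runt binding to CBFb-SMMHC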
CaV13 ICDI inh = Primary screen for inhibitors of IQ motif and Ca2+-dependent inactivation inhibitor domain binding in CACNA1D, Förster resonance energy transfer in living cells, …; HEK cells, CFP/YFP FRET ICDI-IQ, plate reader, 10 min; percent FRET-ratio fall versus neutral wells; inhibition, % at 12.3 µM; actives 0.098% (n = 340,000); AID 743397;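 active = mean replicate inhibition of at least 30% and at least 1% of replicates passing that level; inconclusive = only one of the two criteria is met; inactive = neither criterion is met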;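 also: 0% = median of the neutral control wells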
RanGTP-Impb inh = inhibitors of RanGTP-importin-beta interaction, primary screen, biochemical, FRET, CFP-Ran, YFP-importin-beta, homogeneous; cell-free CFP-Ran/YFP-importin-beta FRET ratio; inhibition, % (concentration not given with the values); actives 1.1% (n = 300,000); AID 2216, 2009;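 active = more than half of the replicate wells show a fall in the fluorescence ratio signal beyond about 16%, limit read from the data, passing the limit was not always enough; inconclusive = exactly half of the replicate wells pass the set limit; inactive = fewer than half of replicates pass the limit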;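 also: 0% = DMSO wells and 100% = Ran loaded with GDP instead of GTP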
Numbers without * were called inactive; ? = inconclusive; · = not tested or not shown; + = active, no number.

SMILES	Runt-CBFb FRET	HDAC3 inh	LANA-H2B inh	Runt-SMMHC FRET	CaV13 ICDI inh	RanGTP-Impb inh
CCOc1ccccc1NC(=O)Cn1c(=O)n(CCC(=O)NC2CCCC2)c(=O)c2ccccc21	-3.8	2.8	30.9*	1.7	·	27.6
Cc1ccc(-c2nnc(Nc3ccc4c(c3)OCO4)c3ccccc23)cc1S(=O)(=O)NCCO	-2.6	4.2	-0.4	0.6	-2.3	0.2
CCCCN1C=C(C(=O)OC)C(c2ccccc2Cl)C(C(=O)OC)=C1	30.0	-38.0	0.9	92.5*	+	96.1*
CSc1ccc(Cn2c(C)c(C(=O)NCc3cccc(C)c3)sc2=O)cc1	·	·	·	·	-8.7	·
CCCCCCc1cc2cc(-c3nnc(-c4ccccc4O)o3)c(=O)oc2cc1O	11.4	-2.8	-2.7	38.0	3.7	158.6*
NS(=O)(=O)c1cccc(NC(=O)CSc2nc3ccc(Cl)cc3[nH]2)c1	-1.3	-4.4	0.4	-6.3	15.2	3.8
CN(C(=O)c1ccccc1C(=O)OCC(=O)c1ccccc1)c1ccccc1	·	3.3	30.3*	·	-1.9	·
CCC(=O)Nc1cccc(C2=NOC3(C2)C[C@@H](C(N)=O)N(C(=O)CC(c2ccccc2)c2ccccc2)C3)c1 (stereo not given in full)	2.1	-2.1	-3.1	-4.3	-2.3	-3.5
O=C(c1ccc(Br)cc1)c1coc2ccc(O)cc12	·	1.8	2.1	·	-3.4	1.5
COc1ccccc1C(=O)CC(=O)c1ccccc1	·	3.0	16.8*	·	-19.9	4.1
CCc1ccc(-c2cn3nc(-c4ccccc4)cnc3n2)cc1	1.8	0.9	-2.9	12.4	-23.6	21.1*
Cc1cc(=O)oc2c3c4c(cc12)OCCN4CCC3	4.0	-30.2	5.9	·	19.2	143.1*
O=C(N/N=C/c1coc2ccc(Cl)cc2c1=O)c1ccc(O)cc1	·	96.9*	-1.2	·	-2.7	2.3
Cc1nc2ccccc2n2c(O)c(CC(=O)O)cc12	-1.3	4.1	26.7*	-7.8	-10.8	-4.2
O=C(O)COc1ccc2c(c1)O/C(=C\c1cccs1)C2=O	17.6	3.8	1.7	55.9*	-2.8	14.4
CCCCN1C[C@H](CSC)[C@@H](CC(=O)NC)C1=O	·	·	·	·	-6.0	·
CC(C)C[C@H](NC(=O)c1nc[nH]c1C(=O)NCC(=O)OC(C)(C)C)C(=O)OCc1ccccc1	-8.4	7.6	-1.7	2.5	-5.8	-3.4
CCc1noc(C)c1C(=O)Nc1ccc(-c2nnc3n2CCCCC3)cc1	·	7.8	0.9	·	-7.1	-1.4
Cc1cccc(Nc2nnc(SCC(O)=C(C#N)c3nc4ccccc4[nH]3)s2)c1	·	·	·	·	-6.4	·
COc1ccc(NC(=O)COC(=O)c2ccc(S(=O)(=O)N3CCCC3)cc2)cc1OC	·	5.3	2.8	·	-5.0	·
Oc1csc(Cc2nc(-c3ccccc3F)cs2)n1	4.7	2.0	3.5	-11.6	-5.0	21.3*
Cc1cc(NC(=O)CSc2nnc(C(C)N(C)C)n2-c2ccc(F)cc2)no1 (stereo not given)	0.1	1.5	6.1	-0.1	-7.4	2.7
Oc1c(N=NC(=S)Nc2ccccc2F)c2ccccc2n1Cc1ccc(Cl)cc1	-1.0	-0.7	20.6*	-7.2	-4.4	4.0
COc1ccc(C2=CC(c3ccco3)n3ncnc3N2)cc1 (stereo not given)	-63.6	·	·	86.6*	·	·
O=c1cc2oc3cc(O)c(O)cc3c(-c3ccccc3[N+](=O)[O-])c-2cc1O	·	9.1	-0.8	·	-5.7	17.5*
SMILES	Runt-CBFb FRET	HDAC3 inh	LANA-H2B inh	Runt-SMMHC FRET	CaV13 ICDI inh	RanGTP-Impb inh
COc1ccc(CCn2c(=N)c(C(=O)NCc3ccco3)cc3c(=O)n4ccccc4nc32)cc1	87.4*	-4.3	0.5	0.7	-7.7	21.9*
CC(=O)Nc1ccc(OCC(=O)c2cc(C)ccc2C)cc1	0.9	-2.8	19.3*	-0.3	-5.9	4.9
CCC(CC)C(=O)N(C)c1c(C)nc2c(OCc3cccc(Cl)c3)cccn12	·	·	·	·	-5.8	·
N#Cc1cnn2c3c(cnc12)C(=O)N1CCc2ccccc2C1C3 (stereo not given)	92.1*	8.0	-3.0	86.3*	-3.8	?
Cc1cc(N2C(=O)C(O)=C(C(=O)c3cc4ccccc4o3)C2c2ccc(Cl)cc2)no1 (stereo not given)	·	-7.0	-2.8	·	-16.1	3.9
FC(F)(F)c1cccnc1-n1cncn1	-0.3	-0.7	12.7*	-0.1	-5.1	-3.4
CN(Cc1cnc2nc(N)nc(N)c2n1)c1ccc(C(=O)NC(CCC(=O)O)C(=O)O)c2ccccc12 (stereo not given)	·	·	·	·	-4.3	·
O=C1Nc2ccccc2S/C1=C/c1cccs1	-1.5	2.7	6.6	-13.8	-4.0	-2.1
O=C(NCC(=O)N1CCN(c2ncccn2)CC1)c1cccs1	-0.7	-7.1	4.6	1.1	·	1.7
COc1ccc(Cn2c(-c3ccc(OC)cc3)nc3c(c(=O)c4ccccc4n3C)c2=O)cc1	-4.7	1.3	5.3	-1.6	·	5.7
O=C(NNc1cc(N2CCOCC2)nc(N2CCOCC2)n1)C12CC3CC(CC(C3)C1)C2	-3.5	2.2	2.6	-1.1	-19.0	57.0*
CCCCOc1ccccc1C1C(C(=O)OC)=C(C)N(C)C(C)=C1C(=O)OC	-1.7	-8.7	5.2	-3.8	-5.8	-1.1
CC(=O)c1cn(CCOc2ccc(F)cc2)c2ccccc12	·	-5.1	6.8	·	-0.5	-4.9
Cn1nccc1C(=O)Nc1ccc(OC(=O)c2ccnn2C)cc1	2.2	8.9	3.5	-2.4	-4.5	?
Cc1cc(C)nc(NS(=O)(=O)c2ccc(NC(=O)c3ccccc3Br)cc2)n1	·	·	·	·	-5.5	·
COc1ccc(CCn2c(=N)c(S(=O)(=O)c3ccccc3)cc3c(=O)n4ccccc4nc32)cc1	·	2.8	16.0	·	-2.8	-0.9
O=C(NCc1ccco1)c1cc2ccc(O)cc2oc1=O	17.9	-446.5	-0.9	58.5*	·	158.0*

Compound activity as filed in PubChem.
